Test system: MS2 coat protein
Assay: apparent Kd, MS2 coat protein; higher = weaker binding; RNA-MaP array; FMN 200 µM where present
Summary of the method: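 The apparent Kd is the median of filtered binding-curve fits, one per cluster, to green signal normalised to red-channel RNA signal and control-cluster median Fmax. The clusters were on Illumina sequencing chips, and stalled E. coli RNA polymerase had transcribed the designs on them. Titration used SNAP-549-labelled MS2 coat protein from 0.7 or 1.5 nM, doubling to 3 µM, without and then with constant ligand, in 100 mM Tris-HCl pH 7.5, 80 mM KCl, 4 mM MgCl2, BSA, DTT, yeast tRNA and Tween-20.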

[1] = designed as: OFF switch for flavin mononucleotide, no ligand
[2] = ligand present: flavin mononucleotide, designed as: OFF switch for flavin mononucleotide
[3] = designed as: ON switch for flavin mononucleotide, no ligand
[4] = ligand present: flavin mononucleotide, designed as: ON switch for flavin mononucleotide

| Sequence | apparent Kd [1] [nM] | apparent Kd [2] [nM] | apparent Kd [3] [nM] | apparent Kd [4] [nM] |
| --- | --- | --- | --- | --- |
| AGCUAGUCAGGAUAUACGAACACCUCAAAAGAGGUGAAGGGACAUGAGGAUCACCCAUGUAGAAGGGACUAGCA | 33.1 | 112 | – | – |
| UAUCUAUUUAUGGGAUUAGAUUAUGAGGAUAUCAUUUUUUUAUACAUGAGGAUCACCCAUGUUUCUGAGAAGGCAUAUUUAAUA | – | – | 22.2 | 8.12 |
| GUUACAUGAGGAUCACCCAUGUAUGUGUGGGAGUAAGUGUCUUAGGAUAUCUAUCAUUGAAUUUAAGAGAAGGAAGAUUGUUGU | – | – | 113 | 126 |
| CUAUUCCGAGGAUAUACAUGAGGAUCACCCAUGUCGGGCCUCUGGCCUAAGGCCGAAAGUAGAAGGUGGGUUUC | 64.6 | 61.5 | – | – |
| UUAGUCAUGUGACGUGUUGACAUUCCAGAAGGGCCACAUGAGGAUCACCCAUGUCGAAGAAACAGGCAGGAUAUGGACCAAUGG | – | – | 43 | 11.2 |
| UCCGCAUCUGAGAAGGGAUCUCCGCGGAAGGGAUCAGGAUAUCGGACAUGAGGAUCACCCAUGUGCCGUUAAAGGACACCUGGU | – | 7.36 | – | – |
| GGGUGACUAGGAUAUACAUGAGGAUCACCCAUGUGUACUGGACCUGGGUAGUCUUGGAGUAGAAGGAGUAGCUG | 85.3 | 127 | – | – |
| CCGCAUAUGCAGGAUAUCGUAUCGGAAACGAUACGAGAAGGGUAAACAUGAGGAUCACCCAUGUUCCUUAACGG | 18 | 16.5 | – | – |
| CAUUAAUUCAUUAUAGUAAUUAUACAGGAUAUGUUACAUGAGGAUCACCCAUGUAUUCUUGGUAAACAGAAGGGUAUUUCUAGU | 7.35 | 9.31 | – | – |
| UGUGUUAUCGGAGGAUAUCGAUAUCAAACAUGAGGAUCACCCAUGUUGAGGAUCACACAUGUCCACGAGAAGGCCGACGUAGUG | – | – | 7.12 | 7.23 |
| AAAAAAAAAGUAGAGGAUAUCCGAGUGGUAACAUGAGGAUCACCCAUGUGAAGAAAGGAACAUGAGGAGAAGGCUACAAAAAAAAA | – | – | 46.6 | 16.6 |
| ACAUGUUUUGUAGGAUAUCACUAGUUGUGUUAUAUAUUUGUUAUAAUGUAUUGAGAAGGACAUUUACAUGAGGAUCACCCAUGU | – | 7.44 | – | – |
| CAGGACAGAGGAUAUACAUAGAUACAGAUUCAUGUAGAACUACAUGAGGAUCACCCAUGUAGAAGGCUGACCUG | 28.5 | 221 | – | – |
| CACGAUGAUGUAGGAUAUAUACUGGAAUACAGUAUAGAAGGACAUGAGGAUCACCCAUGUUAAGUGCCUCCAAGUAACAUCGUG | 17.2 | 25.4 | – | – |
| CGCAACUCAGAUCUUUUGAACAUGAGGAUCACCCAUGUAUUGAGAAGGAGGAAGAAGAGAGAUUCCUAGGAUAUCAGAGUUGCG | 5.95 | 5.81 | – | – |
| AAGUCUGGACGAGGAUAUCAGCUGUAUCUGGCGUCAACAUGAGGAUCACCCAUGUUGCUAUAGGGUGAGAAGGCGUUUGGGCAA | – | – | 84.9 | 19.9 |
| UGUUUUCAUGUAGGAUAUGCUUGUCGUAGAUACGCAGAAGGACAUGAGGAUCACCCAUGUUAAUGCGACAGAGUUUAGAUUCUU | 17.5 | 31.9 | – | – |
| UCCUUGGUACAGAAGGACCGAGCUCCGUAGCAGGUAGGAUAUGUACAUGAGGAUCACCCAUGUCAGCGGUAAUUACCAGUAUUC | 40.2 | 29.1 | – | – |
| ACGCAGCUAGGUGAGGAUAUCGGUGGUAAAACAUGAGGAUCACCCAUGUCCGAAGCUCGGACUUCCGAGAAGGCGCCCGGCUGCA | – | – | 122 | 15.7 |
| GUCGGAAACGACAAAAGUAGCAUACGAGAAGGCUGAUCCACGACAUGAGGAUCACCCAUGUAGUUAGAGGAUAUUGGAUGCUAC | – | – | 61.6 | 12.9 |
| CAUGGCACGUAGGAUAUCUCGCAGCCCGGCUGCAGAGAAGGACGUACAUGAGGAUCACCCAUGUAUGAUCCAAA | 24.5 | 49.2 | – | – |
| GUAAAUCAUGUAGGAUAUGCAUGGCGAAGCUACGCAGAAGGACAUGAGGAUCACCCAUGUCUGUCCGUCUGCGUACAGACGGAC | 25.6 | 170 | – | – |
| AAAUCAGCAGGAUAUGCGAUGUUGUGCUAGAUAGCGGGACCACAUGAGGAUCACCCAUGUAGAAGGGCUGGAUA | 57.5 | 29.5 | – | – |
| CGGGAGUCAGGAUAUACGGUCAUGUCGCCAGAUGUCAUGGUACAUGAGGAUCACCCAUGUAGAAGGGAGGAGAU | 75.7 | 136 | – | – |
| CAAGUGUCAGGAUAUACAUGAGGAUCACCCAUGUGUCUUUGUGAUCGUAGGGUGCACCGUAGAAGGGACACUCC | 70.4 | 127 | – | – |
| AAAAGACAUGAGGAUCACCCAUGUAAAAACAUAGGAGGAUAUGUCAUGAAAAAAGACUUGACAGAAGGCCUUUGUC | – | – | 164 | 65.4 |
| UUGGACGUCGUAGGAUAUGUAGGAUAUUCCUACAUGAGGAUCACCCAUGUUGACAUGGAAGAAGGACAGAAGGAUGAUGUCCAU | – | – | 414 | 5.34 |
| CACGAUCAUGUAGGAUAUAUACUGGAAUACAGUAUAGAAGGACAUGAGGAUCACCCAUGUUAUGUGCCUCCAAGUAAGAUCGUG | 17.7 | 23.2 | – | – |

| Sequence | apparent Kd [1] [nM] | apparent Kd [2] [nM] | apparent Kd [3] [nM] | apparent Kd [4] [nM] |
| --- | --- | --- | --- | --- |
| UGUCUCAGAGGAUAUACAGGUGUAGAUCCUUUAGACCCUUGACAUGAGGAUCACCCAUGUAGAAGGCUGCAGAC | 69.4 | 26.4 | – | – |
| CUGAUGUCAGGAUAUCAGAAAAGGUGCAAGGACGCACCAAAUGAGAAGGGACAUGAGGAUCACCCAUGUAAAAC | 25 | 122 | – | – |
| CCCUCACAUGAGGAUCACCCAUGUUAGGAUAUCUACCUGGAGCUUUGAUUAGCCCAACGGAGAAGGAACGUGCA | 19 | 18.7 | – | – |
| GCUGGACAAGGAUAUACAAUCGUGCUUCGGCACGUAAGGUCACAUGAGGAUCACCCAUGUAGAAGGUGUCCAGC | 23.8 | 157 | – | – |
| GGUCCAUCAUGAGGAUAUGGCACCUUAUUGGUGCCAGAAGGCAUGUCUAUAGACAUGAGGAUCACCCAUGUAAUAAAAUGGACC | – | – | 571 | 61.5 |
| CCGAAUGUCACAGGAUAUGGUCCGGGCACGCGACCAGAAGGGUGAUCUCACAUGAGGAUCACCCAUGUGCAGGCGUAAGGCUGC | – | – | 28.4 | 193 |
| GUCAGACGAGGAUAUAGAUUUAAGUACAUGAGGAUCACCCAUGUACACAUGUAUUUAGAUUUAGAAGGCGUCUGAC | 594 | 700 | – | – |
| UUAUUAUAUGUAGGAUAUGCAUAUUAUUAUUAUGCAGAAGGACAUGAGGAUCACCCAUGUAUAUUAUUAUUAUAUAUUAUAUGU | 41.2 | 86.1 | – | – |
| UGUCGGAGCAGAGGAUAUACAUGAGGAUCACCCAUGUAAUAAAGUGAAGCCUGGAAACAGGCAAUGUAGAAGGCUGCUCCGACA | 29.9 | 249 | – | – |
| UGUAUUAAUGGAGGAUAUCGAUAUCAAACAUGAGGAUCACCCAUGUUGAGGAUCACCCAUGUCCAUGAGAAGGCUGGCGUACGU | – | – | 45.4 | 40.9 |
| UUCAGCUCGUGAGGAUAUACAUGUGCUGGAAACAGCACUAUUGUGUUCACAUGAGGAUCACCCAUGUAGAAGGCACGAGCUGAG | 18.6 | 82.1 | – | – |
| UAUGUGUGAGGAUAUGGUAAAGAUAAGAUGAUGAAAGAACUCCAGAAGGCACAUGAGGAUCACCCAUGUAGAUA | 22.8 | 45.6 | – | – |
| AAUAGGCGAGGAUAUACAUGAGGAUCACCCAUGUAAGUAAGCCUGGCUGAAACUAAAUGUAGAAGGCGCAAUAA | 14.3 | 43.1 | – | – |
| CACAAGAAAGUCGAAGGUUGAAGUAGAAGGACUAUAACAUGACAUGAGGAUCACCCAUGUGCCAAGUAGGAUAUGCUUUAAUCG | 7.7 | 7.38 | – | – |
| CAGUACUGAGGAUAUACAUGAGGAUCACCCAUGUGUUCCAGCUAGGAGACUAGCAAAAGUAGAAGGCAGUACUG | 27 | 345 | – | – |
| AUCAGCGCGUCAGGAUAUACGUCACUGCGUCAGCAGUGUGGUAAGAUCACAUGAGGAUCACCCAUGUAGAAGGGACGAGCUGAU | 12.8 | 307 | – | – |
| GCUUAGUAAGGAUAUUCACCGAUAAACAUGAGGAUCACCCAUGUCAUGUACCGUCGCCCGGAAGAAGGUACAGGCU | 49.6 | 44.9 | – | – |
| UAAGACUAGCAUUGGUAUCUCCACAUGAGGAUCACCCAUGUUUAGGAUAUGAGCAGCAAAGCUGCUUAGAAGGAGACGCUAGUC | 7.26 | 7.21 | – | – |
| GGAUAGGACAGAGGAUAUACGUGCUAGAGAUACUAGCAAAAUUUCUUCACAUGAGGAUCACCCAUGUAGAAGGCUGUCCUAUCG | 4.55 | 5.6 | – | – |
| GUGAACAUGAGGAUCACCCAUGUAGCUCACUGCCAGUGGCUACAGGAUAUAGCACUCCGAAGGUGCUAGAAGGGUGGCCUAGAA | – | – | 92.8 | 22.1 |
| UAGUGCGUUAGAGGAUAUUCUAAAUAAAAUAAUAAGACAUGAGGAUCACCCAUGUAUGUACAUGGGAAGAAGGCUGAUGUGCUA | – | – | 573 | 42.9 |
| GGUGCGCCAAGCCUUAAGACCGAACAUGAGGAUCACCCAUGUGAGGAUAUGACAGACGAAAGAAGUCAGAAGGCAUAAGGGUGG | 7.12 | 10.1 | – | – |
| GCGUGUAUAAGAUUUAUAAAACAGUCAGAAGGUGAUAAGACGACAUGAGGAUCACCCAUGUAAUUCAAGGAUAUGAUAAUACGC | – | – | 53.8 | 13.3 |
| CUGUGACGGUGCGCAAGUGGACGUAGAAGGGUCACAUGAGGAUCACCCAUGUGGGCCUGCUAUUGACAGGAUAUACGUUCGUAC | 5.28 | 5 | – | – |
| UGUGCGUAUGUGAGGAUAUGCUGGUCCUUGGAUCGGCAGAAGGCACAUGAGGAUCACCCAUGUGGUGUCGUUCU | 389 | 24.8 | – | – |
| AUAAACGCAGGAUAUACAUGAGGAUCACCCAUGUCCGCGCUUGUUGCGGGCACCUGAUGUAGAAGGGCGGGCGC | 214 | 184 | – | – |
| CACCGUUACGUAGGAUAUAGUACAUGAGGAUCACCCAUGUAAUAAAUGAGAAUUUCGGAUGUAUGCUAGAAGGACGAAAUCGGC | 53 | 49.1 | – | – |

— the EternaBench riboswitch data
